From article PMC8204328 (ACS Pharmacology & Translational Science, 2021)

Tests used:
lean wild-type mice = experiment: Upper GI motility; format: in vivo, mouse
Summary of the method: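 Upper gastrointestinal motility by charcoal transit in lean wild-type mice. The CB1R agonist ACEA is given intraperitoneally at 10 mg/kg, with or without test compound. Test compound is also given without agonist to assess motility alone.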

[1] = tested on: C2C12 mouse muscle myotubes; experiment: Insulin-induced Akt-2 phosphorylation in C2C12 myotubes; format: cell-based; conditions: 100 nM insulin; CP-55940 5 μM
Summary of the method: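 Cultured C2C12 mouse muscle myotubes, mock- or βArr2-siRNA-transfected, exposed to 100 nM insulin with or without the CB1R agonist CP-55940 (5 μM) and test compound (100 nM). Akt phosphorylation by Western blot, β-actin loading control, densitometry quantification; each treatment in duplicate cell aliquots.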

[2] = tested on: M384S, I105A and M109A mutant hCB1R; experiment: CP55,940-induced βArr2 recruitment in HEK cells expressing mutant hCB1R; format: cell-based, human; conditions: mutations M384S
hCB1R = hCB1R (Homo sapiens, UniProt P21554); format: cell-based
[3] = acute oral 3 mg/kg, male wild-type mice; cited from earlier work
mice [4] = experiment: Elevated plus maze test; format: in vivo, mouse
Summary of the method: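 The elevated plus maze scores anxiety-like behavior in male wild-type mice after acute oral dosing or 28 days of daily oral dosing with test compound or reference antagonist. Mean ± SEM of 4–6 independent experiments.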

mice [5] = experiment: Hyperambulatory activity in drug-naïve mice; format: in vivo, mouse; conditions: single oral 3 mg/kg, βArr2-KO mice and wild-type littermates

hCB1R, sequence (P21554 whole entry): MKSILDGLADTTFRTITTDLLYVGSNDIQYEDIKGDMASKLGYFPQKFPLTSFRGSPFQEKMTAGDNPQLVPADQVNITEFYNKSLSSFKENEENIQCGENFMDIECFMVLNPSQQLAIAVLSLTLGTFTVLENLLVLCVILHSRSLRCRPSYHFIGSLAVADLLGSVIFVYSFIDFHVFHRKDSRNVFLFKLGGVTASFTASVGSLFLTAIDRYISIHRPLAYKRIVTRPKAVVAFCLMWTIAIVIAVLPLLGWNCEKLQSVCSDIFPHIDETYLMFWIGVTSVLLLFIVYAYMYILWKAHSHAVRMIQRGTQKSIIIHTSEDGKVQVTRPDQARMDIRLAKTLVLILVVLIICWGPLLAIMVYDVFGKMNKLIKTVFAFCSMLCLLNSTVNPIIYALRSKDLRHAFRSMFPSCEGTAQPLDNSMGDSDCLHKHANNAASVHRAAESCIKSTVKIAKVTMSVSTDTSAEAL

CCCCC/C=C\C/C=C\C/C=C\C/C=C\CCCC(=O)NCCCl [ACEA, arachidonoyl chloroethylamine]
inhibition of upper GI motility (lean wild-type mice; 10 mg/kg intraperitoneal, lean wild-type mice): 60%
inhibition of upper GI motility, wild-type versus βArr2-KO mice (lean wild-type mice; ACEA alone): to the same extent

CCCCCCC(C)(C)c1ccc([C@@H]2C[C@H](O)CC[C@H]2CCCO)c(O)c1 [CP-55940]
effect on insulin-induced Akt-2 phosphorylation [1]: significantly inhibited
CP-55940-induced βArr2 recruitment at mutant hCB1R [2]: suppression

CN=C(NS(=O)(=O)c1ccc(Cl)cc1)N1C[C@H](c2ccccc2)C(c2ccc(Cl)cc2)=N1 [ibipinabant]
bias (G/βArr) (hCB1R): ≈ 2
brain/plasma ratio [3]: 22%

Cc1c(C(=O)NN2CCCCC2)nn(-c2ccc(Cl)cc2Cl)c1-c1ccc(Cl)cc1 [rimonabant]
anxiogenic behavior, elevated plus maze (mice [4]; acute oral, MRI-1891 up to 30 mg/kg, rimonabant 3 mg/kg): highly anxiogenic
anxiogenic behavior, elevated plus maze (mice [4]; chronic 28 days, MRI-1891 1 and 10 mg/kg/day, rimonabant 3 mg/kg/day): induced strong anxiety
anxiogenic response, elevated plus maze (mice [4]; single oral 3 mg/kg, βArr2-KO mice and wild-type littermates): identical, strong anxiogenic responses in both strains
hyperambulatory activity (mice [5]): similar, long-lasting hyperambulatory activity
upper GI motility in the absence of CB1R agonist (in vivo inverse agonism) (lean wild-type mice; MRI-1891 3 and 10 mg/kg): similar
